ChEMBL document CHEMBL1123712, “Synthesis and biological activity of novel calcium channel blockers: 2,5-dihydro-4-methyl-2-phenyl-1,5-benzothiazepine-3-carboxylic acid esters and 2,5-dihydro-4-methyl-2-phenyl-1,5-benzodiazepine-3-carboxylic acid esters” (J Med Chem, 1987)

Columns and labels:
Oryctolagus cuniculus = organism: Oryctolagus cuniculus; assay: Calcium channel blocking activity in rabbit; format: functional
In short: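 Thoracic aorta strips from male New Zealand rabbits (1.8–2.4 kg) in Krebs PSS at 37 °C, gassed 95% O2/5% CO2, pH 7.35. Contracted with high-K+ (100 mM KCl, NaCl reduced equimolar) Krebs. At plateau tension, increasing concentrations added cumulatively. Relaxation normalized to initial tension. IC50 by logit transformation of concentration-response curves.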

[1] = biological target: Voltage-dependent L-type calcium channel subunit alpha-1C (Canis lupus familiaris); assay: Reduction in amplitude of calcium-dependent slow-response action potential by blocking voltage sensitive calcium channel
Rattus norvegicus [2] = assay: Percent decrease in blood pressure in hypertensive rat at 60 mg/kg po; format: functional
In short: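 Spontaneously hypertensive rats dosed orally. Read-out was percent fall in blood pressure.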

Rattus norvegicus [3] = assay: Percent decrease in blood pressure in hypertensive rat at 16 mg/kg po; format: functional
In short: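 Spontaneously hypertensive rats dosed orally. Blood pressure read-out expressed as percent decrease. Test agents were given […] po.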

Row | IC50 (Oryctolagus cuniculus) [µM] | Compound | further results
1 | 1.7 | CO/C(O)=C1\C(C)=Nc2ccccc2SC1c1ccccc1 (stereo unspecified) | –
2 | 12 | CO/C(O)=C1\C(C)=Nc2ccccc2SC1c1ccccc1C(F)(F)F (stereo unspecified) | –
3 | 22 | CO/C(O)=C1\C(C)=Nc2ccccc2SC1c1ccc(OC)cc1 (stereo unspecified) | –
4 | 1.2 | CO/C(O)=C1\C(C)=Nc2ccccc2SC1c1cccc([N+](=O)[O-])c1 (stereo unspecified) | IC50 [1]: 0.14 µM
5 | 1.6 | CCO/C(O)=C1\C(C)=Nc2ccccc2NC1c1cccc([N+](=O)[O-])c1 (stereo unspecified) | –
6 | 0.5 | CC1=Nc2ccccc2SC(c2cccc([N+](=O)[O-])c2)/C1=C(\O)OC(C)C (stereo unspecified) | –
7 | 0.4 | CCO/C(O)=C1\C(C)=Nc2ccccc2SC1c1cccc([N+](=O)[O-])c1 (stereo unspecified) | –
8 | 1.1 | COC(=O)C1=C(C)N(CCN(C)C)c2ccccc2SC1c1cccc([N+](=O)[O-])c1 (stereo unspecified) | –
9 | 0.3 | CO/C(O)=C1\C(C)=Nc2ccccc2SC1c1ccccc1[N+](=O)[O-] (stereo unspecified) | –
10 | 10 | CO/C(O)=C1\C(C)=Nc2ccccc2S(=O)(=O)C1c1ccccc1 (stereo unspecified) | –
11 | 3 | CO/C(O)=C1\C(C)=Nc2ccccc2SC1c1ccc([N+](=O)[O-])cc1 (stereo unspecified) | –
12 | 1 | COc1ccc([C@@H]2Sc3ccccc3N(CCN(C)C)C(=O)[C@@H]2OC(C)=O)cc1 [DILTIAZEM] | Decrease (Rattus norvegicus [2]): 10%

Row | Compound | IC50 (Oryctolagus cuniculus) [µM] | further results
13 | COC(=O)C1=C(C)NC(C)=C(C(=O)OC)C1c1ccccc1[N+](=O)[O-] [NIFEDIPINE] | 0.001 | Decrease (Rattus norvegicus [3]): 25%
